Screening results from PubChem BioAssay.
Diaphorase inh – diaphorase inhibitors and chemical oxidizers, primary screen, counter-screen for diaphorase-coupled primary assays, biochemical, uHTS, resorufin fluorescence; actives 0.69% (n = 190,000); inhibition, % at 20 µM; diaphorase resazurin-to-resorufin fluorescence, NADH, 16 min; bacterial (C. kluyveri) enzyme, not human; AID 1217, 2008;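 active = primary screen inhibition at 20 µM above a set limit, cut at about 50% in these data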;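 also: plate controls were DMSO with full reaction for no effect and wells lacking NADH for full effect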
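System: Diaphorase enzyme from Clostridium kluyveri | Amount: Enzyme working solution with 0.14 U/mL diaphorase | Benchmarks: No-NADH positive control and DMSO neutral control | Signal: Fluorescence of resorufin formed from resazurin, Ex 544/Em 590 nm | Schedule: 16-min room-temperature incubation before reading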
Diaph act CS – compounds boosting diaphorase resazurin reduction – biochemical, uHTS, resorufin fluorescence, counter-screen for diaphorase-coupled primary assays, primary screen; Diaphorase/resazurin coupled assay, 16 min; stronger effect = higher value; 1 = vehicle wells, 0 = NADH-free wells; activation factor at 20 µM; actives 0.005% (n = 190,000); AID 1229, 2008;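 active = diaphorase activity raised at least twofold by the compound at 20 µM; inactive = activation factor below 2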
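Material: Clostridium kluyveri diaphorase, purified enzyme; Quantity: enzyme 0.07 U/mL final; Medium: HEPES pH 7.4 buffer with MgCl2 and Tween 20; Dosing: single compound dose of 20 µM, 1% DMSO final; Schedule: 16 min reaction at room temperature; Measured by: red resorufin fluorescence at 544/590 nm excitation/emission.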
KCC2 mod – KCC2 cotransporter modulators, thallium flux, primary screen, cell-based, HEK293 KCC2, FluoZin-2 fluorescence, MLSMR | AID 1456, 2008 | KCC2 cells, thallium flux FluoZin-2 fluorescence | actives 2.2% (n = 190,000) | B-score of Tl+ flux slope (higher = more flux/activation; lower = inhibition) at 10 µM;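 active = thallium flux slope and its plate-corrected score both differing from the plate sample mean at a set confidence after two filtering rounds, in either direction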;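 also: slope of fluorescence scaled to starting intensity during 10 to 20 s after thallium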
ROMK mod – ROMK potassium channel modulators, primary screen, cell-based, thallium flux, MLSMR library | actives 2% (n = 130,000) | B-score at 10 µM | Tet-inducible ROMK, thallium flux fluorescence; actives lie on both sides;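 active = signal ratio slope over the read window, or its plate-corrected B-score, at least 3 SD from the plate mean, either direction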;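 also: B-score of the F/F0 ratio slope over 7 to 12 s after thallium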
Lmaj promast – Leishmania major promastigote growth inhibition, primary screen. actives 9% (n = 200,000). inhibition, % at 10 µM. Leishmania major promastigotes, resazurin fluorescence viability; in the data active = inhibition above about 50%;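 also: promastigotes grown with compound for 44 hours at 28 °C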
WT yeast gro inh – growth inhibition of WT strain, primary screen, mitochondrial fusion inhibitor project, WT and mutant strains, chemical genetic; inhibition, % at 10 µM; mitochondrial fusion phenotypic screen; actives 2.1% (n = 190,000); in the data active = inhibition above about 58%; tested in S. cerevisiae
* marks the source's active call; other numbers are inactive results; · = no result given. Compounds with a hit are over-represented: about 12% of the library has one in this group of screens.

SMILES	Diaphorase inh	Diaph act CS	KCC2 mod	ROMK mod	Lmaj promast	WT yeast gro inh
COCCCn1c(=O)/c(=C\c2ccccc2OC(C)C)s/c1=C(/C#N)C(=O)Nc1ccc(C(=O)O)cc1	·	·	-1.3	·	·	·
Cc1onc(-c2ccccc2Cl)c1C(=O)Nc1cnn(Cc2ccccc2)c1	1	1	·	·	·	4
Cc1ccc(-n2nc3cc(C)c(N)cc3n2)cc1	76*	0.2	0.12	·	16	15
CC(C)C(=O)N1CCN(c2ccc(NC(=O)c3ccc([N+](=O)[O-])o3)cc2)CC1	7	0.9	-0.19	0.26	99*	17
OC1(c2ccc(Br)cc2)CCNCC1	10	0.9	0.058	-0.88	84*	10
Cc1cc(C)cc(-n2c(C)cc(/C=N/NC(=O)CN(c3c(C)cccc3C)S(C)(=O)=O)c2C)c1	28	0.7	-0.49	1.2	41	60*
O=C(Nc1ccccc1)C1CC2CCCC(C1)C2=O (configuration not stated)	12	0.9	0.99	·	-4	-8
COc1ccc(COc2cc(-c3cccc(OC)c3)nc3ccc(NC(=O)C(C)C)cc23)cc1	-1	1	0.0086	0.41	100*	-2
CC(=O)Oc1ccc(Cl)cc1/C=C/c1ccc2ccccc2n1	26	0.7	-0.18	·	55*	31
CCSc1ncc(/C=N/Nc2ccc(F)cc2)n1C	25	0.7	·	-0.18	69*	53
COc1cccc(-n2nc(C#N)c(Cl)cc2=O)c1	10	0.9	·	-3.2	100*	77*
Cc1cc(N2CCN(C(=O)c3ccco3)CC2)n2nc(C)c(-c3ccccc3)c2n1	5	1	·	0.52	13	63*
CCOC(=O)c1cc2c(=O)n3ccccc3nc2n(C(C)C)c1=NC(=O)c1c(-c2c(F)cccc2Cl)noc1C	12	0.9	-0.39	·	99*	38
COc1ccc(/C=N/Nc2nc3ccccc3o2)cc1O	17	0.8	-0.16	0.37	-21	8
CCOC(=O)C1=NN(c2ccccc2)C(=O)/C1=C\c1ccc(N(C)C)cc1	17	0.8	·	·	89*	7
COC(=O)c1ccc(NC(=O)CN2CCN(c3ccc(Cl)cc3)CC2)cc1	24	0.8	0.071	·	-4	-10
CCN1CCN(CC(O)COCc2cc(OC)c(OC)c(OC)c2)CC1 (configuration not stated)	16	0.8	0.13	-0.15	-3	-1
Fc1cccc(CN2CCN3CCCC3C2C2CCCCC2)c1 (configuration not stated)	11	0.9	1.7	·	89*	22
c1ccc2c(C3=NNC(=NC4CC4)SC3)c[nH]c2c1	12	0.9	1	-0.2	97*	-3
O=C(C1CCN(C2CC(=O)N(c3cccc(Cl)c3)C2=O)CC1)N1CCCC1 (configuration not stated)	-10	1.1	-0.59	·	-7	-15
N#Cc1cccc(C(c2nnnn2C2CCCC2)N2CCC(Cc3ccccc3)CC2)c1 (configuration not stated)	23	0.8	-0.83	-2.6	65*	-5
COc1cc(C2CC(=O)N3CN(c4ccccc4C)CSC3=C2C#N)cc(OC)c1OC (configuration not stated)	59*	0.4	0.091	·	12	22
Cc1cc(NC(=O)CSc2nnc3ccccn23)no1	0	1	0.21	1.5	2	-8
Cc1cc(NCCCN2CCOCC2)n2nc(C)c(-c3ccc(F)cc3)c2n1	13	0.9	0.45	·	91*	21
O=C(Nc1ccc(C(=O)O)cc1)/C(=C\c1ccc([N+](=O)[O-])cc1)NC(=O)c1ccc(Br)cc1	-2	1	-0.14	0.12	1	4
SMILES	Diaphorase inh	Diaph act CS	KCC2 mod	ROMK mod	Lmaj promast	WT yeast gro inh
Clc1cccc(Cl)c1COc1ccccn1	5	1	-0.5	1.3	-1	-3
CCOC(=O)Nc1ccc2c(c1)N(C(=O)N1CCN(C)CC1)c1ccccc1CC2	14	0.9	-0.5	-0.11	-3	-7
O=[N+]([O-])c1ccc(C[n+]2cc(-c3ccc(Cl)c(Cl)c3)n3c2CCCCC3)cc1	·	·	-0.81	·	·	·
CCOC(=O)N=Nc1c(O)n(CC)c2ccccc12	14	0.9	-0.14	-0.4	-6	-17
CC1(C)CC(=O)c2c(nc3ccccc3c2N)C1	-2	1	-0.32	-1.1	47	-3
O=C(O)CC(=O)Nc1ccccc1	10	0.9	·	·	-7	1
NC(N)=N/N=C/c1ccc(OCc2ccc(Cl)cc2)cc1	-53	1.5	·	·	101*	82
Cc1cc(C)c(C(=O)CSc2n[nH]c(-c3ccncc3)n2)c(C)c1	1	1	-0.38	·	97*	7
O=C(CSc1ncn[nH]1)Nc1nc(-c2ccccc2)cs1	-3	1	-1.3	·	93*	18
Oc1ccc(N=Cc2ccc(O)c(O)c2)cc1	61*	0.4	-0.25	·	100*	7
O=C(O)C1Nc2c(O)cccc2C2C=CCC12 (configuration not stated)	78*	0.2	-0.37	·	-9	-1
COCC1CCCN(Cc2nc(C(c3ccccc3)c3ccccc3)no2)C1 (configuration not stated)	10	0.9	1	0.63	31	-8
Cn1nnnc1SCc1nc2scc(-c3ccc(Cl)cc3)c2c(=O)[nH]1	·	·	-0.46	·	·	·
CS(=O)(=O)N(CC(=O)Nc1ccc2c(c1)OCO2)Cc1ccc(Cl)cc1	21	0.8	-1.9	-0.55	21	7
COc1ccc(C(=O)C2CCCN(Cc3ccc4c(c3)OCCO4)C2)cc1F (configuration not stated)	·	·	-0.23	·	·	·
O=C(CCn1cnnn1)Nc1cccc(F)c1	4	1	·	-0.14	-4	-7
Cc1ccc(Cl)cc1NC(=S)N(Cc1cccnc1)Cc1ccccc1Cl	12	0.9	·	-2.2	99*	27
